Assay outcomes: PubChem, several laboratories
Shown is part of a subset that was picked to be rich in hits.
T cruzi repl – inhibitors of intracellular T. cruzi growth, primary screen, luminescence, NIH3T3 host cells | T. cruzi beta-gal in NIH3T3, 90 h | 300,000 tested, 1.4% active | inhibition, % (test concentration not listed);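 active means mean inhibition across valid replicates above about 55%, limit read from the data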;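 further: signal also drops with host cell toxicity which is not excluded here; higher percent means less beta-gal luminescence so fewer parasites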
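System – NIH/3T3 host cells with β-galactosidase reporter T. cruzi · Doses – single 50 nL compound addition per well in DMSO · Reagent – 5000 T. cruzi trypomastigotes/well · Medium – Low-serum DMEM with 2% FBS · Timing – ≥90 h infection period, 3 h prior cell attachment · Evaluation – parasite load inhibition, % · Technique – GalScreen luminescence, 60 min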
Dynein cargo inh – inhibitors of GR-EGFP nuclear translocation, primary screen, dynein cargo transport inhibitor project, imaging, high-content, 3617.4 mouse cells. z-score, hits read low. test concentration mostly 20 µM; stimulated with dexamethasone, 1 µM; stronger effect = lower value. AID 1381, 2008. 220,000 tested, 0.47% active;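 active means plate z-score of nuclear minus cytoplasmic receptor signal below a set negative limit, without overly bright fluorescence or cell loss, cut at about -3.5 in these data, passing the limit was not always enough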;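 further: z-score of nuclear minus cytoplasmic ring GR-EGFP intensity difference per well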
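Medium: Induction medium lacking tetracycline, stripped serum | Probe or stimulus: 1.0 µM final dexamethasone stimulus | Schedule: 48 h induction, then 1 h compound, then 30 min agonist, 37 °C | Signal: Automated 10x imaging of fixed Hoechst-stained cells | Evaluation: Per-cell GR-EGFP intensity, nucleus versus surrounding cytoplasmic ring, well-averaged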
CHOP UPR activ – activators of apoptotic CHOP UPR arm, primary screen, cell-based, CHO-CHOP luciferase reporter, luminescence, uHTS. activation, % at 10 µM. AID 449763, 2010. UPR activation; percent of tunicamycin response over DMSO baseline. 330,000 tested, 0.34% active;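 active means at 10 µM dose, activation of 40% or more, normalized to positive control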
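measured by = luciferase luminescence | assay system = CHO-CHOP cells, stable luciferase reporter of PERK-eIF2a-CHOP signalling | amount = 500 reporter cells seeded per well | timing = 6 h compound exposure at 37 °C after overnight seeding | controls = positive tunicamycin 10 µg/mL, negative DMSO alone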
L major viab – Leishmania major promastigote growth inhibition, primary screen | Leishmania major promastigotes, resazurin fluorescence viability | inhibition, % at 10 µM | 200,000 tested, 9% active; in the data active means inhibition above about 50%;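 further: promastigotes grown with compound for 44 hours at 28 °C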
UPR XBP1 act – activators of adaptive XBP1 UPR arm, primary screen, cell-based, CHO-XBP1 luciferase reporter, luminescence, uHTS; IRE1-XBP1 UPR activation; percent of tunicamycin response, DMSO as zero; activation, % at 20 µM; 330,000 tested, 0.33% active; AID 463104, 2010;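 active means versus positive control, 20 µM dose yields 30% or more activation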
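Material – CHO cell line with stable XBP1 luciferase reporter · Buffer or medium – F12 plus 10% FBS · Compound – single point, 20 µM final compound, 1% DMSO · Schedule – 16-18 h cell attachment at 37 °C, then 6 h compound exposure · Signal – Steady-Glo luminescence read · Benchmarks – high control tunicamycin 10 µg/mL final, low control DMSO vehicle only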
CHOP inh – inhibitors of CHOP promoter induction, primary screen, cell-based, unfolded protein response, luciferase reporter. CHO-K1 CHOP-promoter luciferase, tunicamycin-induced, 15-18 h. inhibition, % at 10 µM. AID 2732, 2010. 220,000 tested, 3.8% active;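 active means compounds that reduced the stress-induced luciferase reporter signal by more than about 70% of percent inhibition, limit read from the data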
Large screens that a line does not name were inactive.

COc1ccc(Br)cc1/C=C\C(=O)NCc1cccnc1	none
CC(C(=O)NC(=O)NC1CCCCC1)N1CCN(c2ccc(O)cc2)CC1 (configuration not stated)	none (no result: T cruzi repl, Dynein cargo inh, L major viab, CHOP inh)
CC1CCc2sc3ncnc(N4CCN(C)CC4)c3c2C1 (configuration not stated)	none (no result: Dynein cargo inh, L major viab, CHOP inh)
COc1ccc(C(=O)C(C)Sc2nnc(C3CC3)n2C2CC2)cc1 (configuration not stated)	none (no result: T cruzi repl, Dynein cargo inh, L major viab, CHOP inh)
CCOc1ccc(OCC)c(NS(=O)(=O)c2cccc3nsnc23)c1	CHOP inh 83
COCCCNc1nc2c(c(=O)n(Cc3ccc(OC)cc3)c(=O)n2C)n1C	none (no result: Dynein cargo inh, L major viab, CHOP inh)
CCNC(=S)N1CCC(n2cnc3ccccc32)CC1	none
CCOC(=O)CC(NS(=O)(=O)c1ccc(NC(C)=O)cc1)c1ccc(OCC)cc1 (configuration not stated)	none
O=S(=O)(c1ccc(Cl)cc1)N(CCCN1CCOCC1)Cc1cccs1	L major viab 68
CCOc1cc(C2c3c(oc4cc(C)c(Cl)cc4c3=O)C(=O)N2Cc2ccco2)ccc1O (configuration not stated)	CHOP inh 95.8
CN(C)c1ccc(C(CNC(=O)c2ccccc2Br)c2c[nH]c3ccccc23)cc1 (configuration not stated)	L major viab 94.3
COc1ccc(N(CC(=O)NCc2ccco2)C(=O)CCC(=O)Nc2nccs2)c(OC)c1	none (no result: Dynein cargo inh, L major viab, CHOP inh)
Cc1nc(SCc2cccnc2)[nH]c(=O)c1C	none (no result: Dynein cargo inh, L major viab, CHOP inh)
O=S(=O)(Nc1ccc(S(=O)(=O)N2CCCC2)cc1)c1ccc(F)cc1F	none (no result: T cruzi repl, Dynein cargo inh, L major viab, CHOP inh)
O=S(=O)(N/N=C1/CC(c2ccccc2)Oc2ccccc21)c1ccc(Br)cc1 (configuration not stated)	CHOP inh 94
CCCCC(O)(CCN1CCOCC1)c1ccc(Cl)cc1 (configuration not stated)	L major viab 76.3
NC(=O)CCC(NS(=O)(=O)c1ccc(Cl)cc1)C(=O)NCc1ccc(Cl)cc1 (configuration not stated)	L major viab 60.2
Cc1cc(=O)[nH]c(SCC(=O)Nc2cccc(S(=O)(=O)N3CCOCC3)c2)n1	none (no result: T cruzi repl, Dynein cargo inh, L major viab, CHOP inh)
CCN(c1ccccc1)c1ncnc2c1cnn2-c1ccccc1	CHOP inh 79.5
COc1ccc(C(c2nnnn2Cc2ccccc2)N2CCN(c3nc4ccccc4s3)CC2)cc1OC (configuration not stated)	L major viab 100
Cc1nn(Cc2ccc(F)cc2)c2sc(C(=O)Nc3ccccc3N3CCOCC3)cc12	none
CC(C)(C)c1ccc(C(=O)NCCOc2ccccc2)cc1	none (no result: Dynein cargo inh, L major viab, CHOP inh)
COc1ccccc1/C=C/C(=O)NNC(=O)c1cccs1	none
COc1cccc2sc(=NC(=O)CCS(=O)(=O)c3ccc(C)cc3)n(C)c12	none (no result: Dynein cargo inh, L major viab, CHOP inh)
Cc1cc(C(=O)COC(=O)CC2Sc3ccccc3NC2=O)c(C)n1-c1cccc(C(F)(F)F)c1 (configuration not stated)	L major viab 97
O=C(COc1ccc2c(c1)CCC2)Nc1ccccn1	none (no result: Dynein cargo inh, L major viab, CHOP inh)
O=C(CN1CCN(Cc2ccccc2)CC1)Nc1ccc2c(c1)CCC2	L major viab 74
O=[N+]([O-])c1cc(S(=O)(=O)Nc2ccccc2)ccc1NCc1ccccc1	CHOP inh 92
O=[N+]([O-])c1ccc(Sc2cccc3cccnc23)c2cccnc12	T cruzi repl 86
CCOc1cccc(N(C(=O)C2COc3ccccc3O2)C(C(=O)NC2CCCCC2)c2ccc(O)cc2)c1 (configuration not stated)	L major viab 82
Clc1ccc(Nc2nc(C3CC3)cs2)cc1	CHOP inh 98
COc1ccc(Nc2nc(Nc3ccc(OC)cc3OC)nc(N3CCN(C)CC3)n2)c(OC)c1	L major viab 76.6
COC(CNC(=O)c1ccc2c(c1)ncn2C1CCCCCC1)OC	none (no result: Dynein cargo inh, L major viab, CHOP inh)
COc1ccc(OCCCN2CCCCCC2)cc1	L major viab 99
O=C1NC(=Nc2ccccc2)/C(=C/c2ccco2)S1	none
COc1cc(OC)cc(C(=O)N(CCCN2C(=O)c3cccc4cccc(c34)C2=O)c2cccc(OC)c2)c1	none
CCCc1noc2c1/C(=N\O)CC(c1ccccc1)C2 (configuration not stated)	none
O=C(O/N=C1\CCCc2ccccc21)c1ccc(F)cc1	CHOP inh 72
COc1ccc(N(C)C(=O)C2CCN(S(=O)(=O)c3cccc4nonc34)CC2)cc1	none (no result: Dynein cargo inh, L major viab, CHOP inh)
CC1CC(C)CN(C(=O)C2CCN(S(=O)(=O)c3cccc4cccnc34)CC2)C1 (configuration not stated)	none (no result: Dynein cargo inh, L major viab, CHOP inh)
COC(=O)Oc1ccc(/C=N/NC(=O)CSCc2ccc(Cl)cc2)cc1OC	CHOP inh 78
Cn1c(N)c(C(=O)COC(=O)c2ccccn2)c(=O)n(C)c1=O	none
CC1(C)CC(NC(=O)c2ccc(Br)o2)CC(C)(C)N1	none (no result: Dynein cargo inh, L major viab, CHOP inh)
COc1cc(/C=C2/NC(=O)NC2=O)cc(Br)c1OCc1ccccc1	CHOP inh 94
Cc1cccc(N2CCN(c3nc(C)cc(C)c3C#N)CC2C)c1 (configuration not stated)	T cruzi repl 65 (no result: Dynein cargo inh, L major viab, CHOP inh)
O=C(O)c1ccc(-c2nc(-c3ccccc3)c(-c3ccccc3)[nH]2)cc1	L major viab 89
O=[N+]([O-])c1ccc(C2CCCC/C2=N\OCc2cccc(F)c2)c([N+](=O)[O-])c1 (configuration not stated)	T cruzi repl 61.6
CCN(CC)S(=O)(=O)c1ccc(N2CCN(C)CC2)c(NC(=O)COc2ccc(F)cc2Cl)c1	T cruzi repl 59 (no result: Dynein cargo inh, L major viab, CHOP inh)
CCOC(=O)C1(Cc2cccc(OC)c2)CCN(C/C=C/c2ccccc2)CC1	L major viab 80
COc1cccc(C2(C)NC(=O)N(CC(=O)c3cc(C)n(C4CC4)c3C)C2=O)c1 (configuration not stated)	none (no result: T cruzi repl, Dynein cargo inh, L major viab, CHOP inh)
Cc1cc2c3c([nH]c2cc1S(=O)(=O)NCCCOC(C)C)CC(C)(C)CC3=O	none (no result: Dynein cargo inh, L major viab, CHOP inh)
O=C(O)CC(=O)Nc1cc(Cl)ccc1O	none
COc1cc(-c2nnc(CSc3nnc(N)s3)o2)cc(OC)c1OC	none
O=C(CS(=O)c1ccc(C(F)(F)F)cc1[N+](=O)[O-])Oc1ccc(Cl)cc1 (configuration not stated)	none
